Screens (PubChem BioAssay)
SKKanGAS inh = S. pyogenes SKKanGAS growth inhibitors in kanamycin, primary screen, streptokinase expression inhibitor project, SKKanGAS strain, BacTiter-Glo luminescence; actives 1.3% (n = 300,000); 6 h; inhibition, % at 7.5 µM;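 active = mean replicate score, as percent of positive control median, at least 50; inconclusive = mean below 50 but one replicate at or above 50; inactive = mean and every replicate below 50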;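 also: strain carries kanamycin resistance gene driven by streptokinase promoter and grows in 40 µg/ml kanamycin; loss of luminescence reflects streptokinase promoter inhibition or plain growth inhibition; 0% = median of DMSO wells and 100% = positive control at its reference dose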
Mdm2 MdmX PPI = inhibitors of human Mdm2-MdmX association, primary screen, cell-based, luminescence, split luciferase, SaOS-2, uHTS | inhibition, % at 8 µM | Protein Mdm4 (Homo sapiens) + E3 ubiquitin-protein ligase Mdm2 (Homo sapiens), … | SaOS-2 split-luciferase Mdm2/MdmX complementation | actives 3% (n = 330,000) | AID 485346, 2010;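 active = inhibition of at least 50% at 8 µM in the primary screen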
T cruzi inh = inhibitors of intracellular T. cruzi growth, primary screen, luminescence, NIH3T3 host cells; T. cruzi beta-gal in NIH3T3, 90 h; inhibition, % (concentration not given with the values); actives 1.4% (n = 300,000); AID 1885, 2009;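 active = mean inhibition across valid replicates above about 55%, limit read from the data; inconclusive = mean below that limit but half or more replicates reach it; inactive = mean below it, under half of replicates reach it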;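 also: signal also drops with host cell toxicity which is not excluded here; 0% = plate median of DMSO wells and 100% = zero luminescence signal; higher percent means less beta-gal luminescence so fewer parasites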
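Test system: β-gal T. cruzi (Tulahuen C4) inside NIH/3T3 cells / Quantity: 5,000 cells/well / Measured by: luminescence from GalScreen with 0.05% NP40, read after 60 min / Medium: DMEM plus 2% FBS / Measure: parasite load inhibition, % / Reagent: Tulahuen C4 trypomastigotes, 5000/well / Schedule: co-culture of at least 90 h after 3 h attachment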
Calb FLC = C. albicans growth inhibition with fluconazole, primary screen, CaCi-2 strain, Alamar Blue fluorescence; C. albicans CaCi-2 (fluconazole-resistant clinical isolate) + fluconazole, 48 h; growth inhibition, % (no concentration beside the values); actives 0.57% (n = 300,000);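 active = growth inhibition above about 58% in most replicates, limit read from the data, passing the limit was not always enough; inconclusive = exactly half the replicates above a set limit; inactive = most replicates below a set limit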;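 also: all wells also contain fluconazole at 8 µg/ml as a sub-toxic cotreatment; 0% = median of DMSO wells and 100% = median of geldanamycin control wells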
CSC inhib = cancer stem cell viability inhibitors, primary screen, luminescence; cancer stem cell-like cells viability; inhibition, % at 7.5 µM; actives 1.1% (n = 300,000); AID 2717, 2010; in the data active = inhibition above about 75%; inconclusive = no clear call, values can overlap the other calls; tested in HMLE shEcad cells
Beta apoptosis = inhibitors of cytokine-induced beta cell apoptosis, primary screen, luminescence; INS-1E cytokine-induced death, ATP luminescence, 48 h; percent of positive-control rescue, neutral wells zero; protection from apoptosis, % (test concentration not listed); actives 0.8% (n = 300,000);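 active = Every replicate reaches about 75%, or at least half do and their mean reaches it too, limit read from the data; inconclusive = At least half of replicates reach the limit but their mean does not; inactive = Under half of replicates reach the limit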;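 also: 0% = cytokine-treated negative control wells and 100% = positive control rescue; higher means more ATP so stronger rescue from cytokine killing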
Mdm2-MdmX conf = Mdm2-MdmX complex disruptors, retested hits, confirmation, luminescence, single concentration; shares compounds with Mdm2 MdmX PPI; Mdm2-MdmX binding, luminescent assay; inhibition, % at 8 µM; actives 55% (n = 10,000); in the data active = inhibition above about 40%
Full FLuc ctr = full-length luciferase signal inhibition, confirmation, counter-screen for Mdm2/MdmX interaction inhibitor project, cell-based, single concentration, SaOS-2; shares compounds with Mdm2 MdmX PPI; SaOS-2 full-length luciferase counterscreen, luminescence; inhibition, % at 8 µM; actives 77% (n = 6,200); AID 504607, 2011;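 active = mean inhibition at 8 µM reaching about 37%, which flags the compound as non-specific, limit read from the data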;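 also: p53-null SaOS-2 cells with luciferase driven by a doxycycline-inducible promoter; compound on cells about two nights before reading with doxycycline added after day one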
* hit, by the source's call; ? = inconclusive; . = no result shown. Rows were chosen to be rich in hits. Some 5.7% of all compounds tested hit in one or more screens of this group.

SMILES	SKKanGAS inh	Mdm2 MdmX PPI	T cruzi inh	Calb FLC	CSC inhib	Beta apoptosis	Mdm2-MdmX conf	Full FLuc ctr
O=c1c2cc(Br)ccc2[nH]c(=S)n1Cc1ccccc1	17	30	-6	-7	.	.	.	.
NC(=O)c1nc(-c2ccco2)nc2c1[nH]c(=O)n2-c1ccc(Cl)c(Cl)c1	-3	75*	3	-1	1	30	14	.
CCOC(=O)C1CCN(c2nc3c(C)cccn3c(=O)c2/C=C(\C#N)S(=O)(=O)c2ccccc2)CC1	2	10	15	-4	-3	-4	.	.
CCCCN(Cc1ccc(C(=O)N[C@H](C(=O)O)C(C)C)cc1)C(=O)C(c1ccccc1)c1ccccc1	5	13	-39	3	13	-1	.	.
COc1cc(C(=O)NCc2nnc(SCC(=O)NC3CCCCC3)o2)cc(OC)c1OC	0	8	0	-5	-14	1	.	.
O=C(CCS(=O)(=O)c1ccccc1)Nc1nc(-c2ccccn2)cs1	-8	70*	-108	-4	47	10	35	48*
Clc1ccccc1Nc1nc(-c2ccncc2)nc2ccccc12	-1	40	40	-3	23	1	.	.
O=C(O)c1ccc(N=NNc2cccc([N+](=O)[O-])c2)cc1	6	-17	1	19	24	-4	.	.
NC(=O)C1CCN(C(=O)CCSCc2ccccc2)CC1	-6	6	-8	-11	-6	-6	.	.
Cc1cccc(/C(N)=N/OC(=O)N2CCOCC2)c1	-3	86*	60*	3	9	6	49*	105*
O=c1[nH]c(CSc2nnc(Cc3ccccc3)o2)nc2ccccc12	-9	7	8	3	-6	0	.	.
COc1ccc(S(=O)(=O)Nc2ccccn2)cc1	-1	21	-8	-9	-5	8	.	.
COc1ccc(CCN2C(=O)CSC2=S)cc1OC	7	85*	52	24	25	-32	84*	40*
COc1ccc(-c2csc(NC(=S)NC(=O)/C=C/c3ccccc3)n2)cc1Br	-13	55*	-27	-2	23	-6	4	.
CCOc1ccc(N(CC(=O)Nc2ccccc2OC)S(=O)(=O)c2ccccc2)cc1	1	58*	0	-6	70	16	63*	79*
CCNC(=O)c1c(O)c2c([nH]c1=O)CCCC2	3	11	-8	-2	-7	-5	.	.
CCOc1ccc(NC(=NCc2ccc3c(c2)OCO3)SC2CC(=O)N(c3ccccc3)C2=O)cc1 (stereo not drawn)	-8	60*	-8	11	-9	.	6	.
CC(C)CN(C(=O)CCCSc1nc2ccccc2[nH]1)c1c(N)n(Cc2ccccc2)c(=O)[nH]c1=O	-15	21	-5	5	-7	-1	.	.
Cc1ccccc1NC(=O)c1ccc(N/N=C/c2ccccc2O)c([N+](=O)[O-])c1	3	74*	14	-4	7	11	22	62*
COc1cc(C(=O)N2CCN(c3ccc(C)cc3C)CC2)cc(OC)c1OC	-6	58*	-37	3	60	14	47*	44*
COc1ccccc1CNC(=O)C(NS(=O)(=O)c1cccc2nsnc12)C(C)C (stereo not drawn)	-6	1	-2	0	14	4	.	.
Cc1ccc(-c2csc(NCCn3c(C(F)(F)F)nc4ccccc43)n2)cc1	5	18	45	16	21	3	.	.
O=C(c1ccccc1)C(CCC(CN1CCOCC1)C(=O)c1ccccc1)CN1CCOCC1 (stereo not drawn)	-8	95*	-3	10	31	95*	65*	51*
CCS(=O)(=O)c1nc2ccccc2n1Cc1ccccc1Cl	-2	69*	-10	16	-2	-11	35	.
CCCOC(=O)c1c(NC(=O)CSc2nc(-c3ccco3)cc(C(F)(F)F)n2)sc(C(=O)OC)c1C	14	21	25	-1	16	6	.	.
SMILES	SKKanGAS inh	Mdm2 MdmX PPI	T cruzi inh	Calb FLC	CSC inhib	Beta apoptosis	Mdm2-MdmX conf	Full FLuc ctr
Cc1cccc(/C(N)=N/OC(=O)c2ccco2)c1	-5	-36	-17	-8	-7	5	.	.
COc1ccc(CNC(=O)c2c(C)oc3c2C(=O)c2ccccc2C3=O)cc1	87*	81*	39	-15	100*	109*	84*	54*
O=C(c1cc(Br)c(Br)s1)N1CCc2ccccc2C1	.	3	.	.	12	-2	.	.
N#Cc1cccnc1N1CCN(C(=O)c2cccs2)CC1	3	.	-1	-3	0	6	.	.
O=C(N/N=C(\c1ccccc1)c1ccccn1)c1cccc([N+](=O)[O-])c1	?	79*	58*	113*	-9	102*	66*	20
COc1ccc(-c2csc3ncnc(NCCN4CCOCC4)c23)cc1	-4	61*	17	-26	47	-16	65*	36*
CCCCCCC(=O)N/N=C(\C)Cc1ccccc1	-3	10	-28	-28	-5	-2	.	.
O=C(CCCC1=NS(=O)(=O)c2ccccc2N1)OCc1ccc(Cl)cc1	-3	27	-17	-8	-20	-2	.	.
COc1ccc(-c2coc3cc4oc(=O)cc(C)c4cc23)cc1F	-14	71*	-21	3	-11	12	46*	105*
COc1cc(C(=O)Oc2ccccc2/C=N/NC(=O)c2ccc(C)c(Cl)c2)cc(OC)c1OC	13	58*	55*	-14	24	93*	27	.
O=C(CCCN1C(=O)/C(=C\c2cccs2)SC1=S)Nc1cccnc1	-5	78*	1	0	-4	-7	80*	25
Cc1ccc(C)c(OCc2nc(-c3cccnc3)no2)c1	-13	19	6	28	.	.	.	.
CC1(C)Cc2c(C#N)c(NCCCO)nc(-c3ccccc3)c2CO1	-2	-21	9	-5	-11	-8	.	.
COc1ccccc1OCCNC(=O)c1cccc(S(=O)(=O)NCc2ccccc2)c1	.	7	.	.	3	-3	.	.
CCOC(=O)C1(CCc2ccccc2)CCN(Cc2cc(OC)c(OC)cc2OC)CC1	2	9	-3	3	-4	.	.	.
